Assay results: ChEMBL document CHEMBL5058577, “EUbOPEN Chemogenomics Library 2 (Multiplex)” (2022)

Test system: HEK-293T
Assay: Multiplex assay against HEK293T
Format: toxicity, cell-based
Details: human
Procedure, shortened: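 Compound was added to live cells that had been stained at seeding with Hoechst33342, BioTracker Green Microtubule Cytoskeleton Dye, MitoTracker Red and Annexin V Alexa Fluor 680, and imaging followed on a CQ1 microscope at 37°C and 5% CO2. CellPathfinder machine-learning gating divided cells into Hoechst high-intensity objects or normal cells, normal cells into healthy, pyknosed or fragmented nuclei, and pyknosed cells into mitotic or apoptotic. Tubulin, mitochondrial-mass and membrane-permeability phenotypes are per cents of healthy-nucleus cells.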

[1] = 12 h, 1 µM, compound concentration 1 uM, replicate 1
[2] = 12 h, 1 µM, compound concentration 1 uM, replicate 2
[3] = 12 h, 10 µM, compound concentration 10 uM, replicate 1
[4] = 12 h, 10 µM, compound concentration 10 uM, replicate 2
[5] = 24 h, 1 µM, compound concentration 1 uM, replicate 1
[6] = 24 h, 1 µM, compound concentration 1 uM, replicate 2
[7] = 24 h, 10 µM, compound concentration 10 uM, replicate 1
[8] = 24 h, 10 µM, compound concentration 10 uM, replicate 2
[9] = 48 h, 1 µM, compound concentration 1 uM, replicate 1
[10] = 48 h, 1 µM, compound concentration 1 uM, replicate 2
[11] = 48 h, 10 µM, compound concentration 10 uM, replicate 1
[12] = 48 h, 10 µM, compound concentration 10 uM, replicate 2

Cc1cc(=O)n(C)c2cc(N3C(=O)CC[C@H](NS(=O)(=O)CC(C)C)[C@H]3c3ccc(Cl)cc3)ccc12 was tested, and the “Population Apoptotic (%)” value [1] was 43%, the “Population Fragmented Nuclei (%)” value [1] was 7% and the “Population Healthy Nuclei (%)” value [1] was 83%. The “Population Hoechst High Intensity Objects (%)” value [1] was 8%, the “Population Membrane Permeable-Phenotype (%)” value [1] was 0% and the “Population Mitochondria Different-Phenotype (%)” value [1] was 41%. The “Population Mitotic Cells (%)” value [1] was 56%, the “Population Normal (%)” value [1] was 91% and the “Population Pyknosed Nuclei (%)” value [1] was 8%. The “Population Tubulin-Different-Phenotype (%)” value [1] was 32%, the “Total Cell Count” value [1] was 454 and the “Population Apoptotic (%)” value [2] was 63%. For the same compound, the “Population Fragmented Nuclei (%)” value [2] was 6%, the “Population Healthy Nuclei (%)” value [2] was 78% and the “Population Hoechst High Intensity Objects (%)” value [2] was 6%. For the same compound, the “Population Mitochondria Different-Phenotype (%)” value [2] was 53%, the “Population Mitotic Cells (%)” value [2] was 36% and the “Population Normal (%)” value [2] was 93%. The “Population Pyknosed Nuclei (%)” value [2] was 14%, the “Population Tubulin-Different-Phenotype (%)” value [2] was 14% and the “Total Cell Count” value [2] was 265. The “Population Apoptotic (%)” value [3] was 47%, the “Population Fragmented Nuclei (%)” value [3] was 4% and the “Population Healthy Nuclei (%)” value [3] was 70%. The “Population Hoechst High Intensity Objects (%)” value [3] was 11%, the “Population Membrane Permeable-Phenotype (%)” value [3] was 0% and the “Population Mitochondria Different-Phenotype (%)” value [3] was 75%. For the same compound, the “Population Mitotic Cells (%)” value [3] was 52%, the “Population Normal (%)” value [3] was 88% and the “Population Pyknosed Nuclei (%)” value [3] was 24%. The “Population Tubulin-Different-Phenotype (%)” value [3] was 81%, the “Total Cell Count” value [3] was 368 and the “Population Apoptotic (%)” value [4] was 50%. For the same compound, the “Population Fragmented Nuclei (%)” value [4] was 6%, the “Population Healthy Nuclei (%)” value [4] was 66% and the “Population Hoechst High Intensity Objects (%)” value [4] was 16%. The “Population Mitochondria Different-Phenotype (%)” value [4] was 86%, the “Population Mitotic Cells (%)” value [4] was 49% and the “Population Normal (%)” value [4] was 83%. For the same compound, the “Population Pyknosed Nuclei (%)” value [4] was 27%, the “Population Tubulin-Different-Phenotype (%)” value [4] was 66% and the “Total Cell Count” value [4] was 331. For the same compound, the “Population Apoptotic (%)” value [5] was 33%, the “Population Fragmented Nuclei (%)” value [5] was 9% and the “Population Healthy Nuclei (%)” value [5] was 81%. For the same compound, the “Population Hoechst High Intensity Objects (%)” value [5] was 4%, the “Population Membrane Permeable-Phenotype (%)” value [5] was 0% and the “Population Mitochondria Different-Phenotype (%)” value [5] was 25%. For the same compound, the “Population Mitotic Cells (%)” value [5] was 66%, the “Population Normal (%)” value [5] was 95% and the “Population Pyknosed Nuclei (%)” value [5] was 9%. For the same compound, the “Population Tubulin-Different-Phenotype (%)” value [5] was 19%, the “Total Cell Count” value [5] was 646 and the “Population Apoptotic (%)” value [6] was 36%. For the same compound, the “Population Fragmented Nuclei (%)” value [6] was 4%, the “Population Healthy Nuclei (%)” value [6] was 82% and the “Population Hoechst High Intensity Objects (%)” value [6] was 5%. For the same compound, the “Population Membrane Permeable-Phenotype (%)” value [6] was 1%, the “Population Mitochondria Different-Phenotype (%)” value [6] was 42% and the “Population Mitotic Cells (%)” value [6] was 63%. For the same compound, the “Population Normal (%)” value [6] was 94%, the “Population Pyknosed Nuclei (%)” value [6] was 13% and the “Population Tubulin-Different-Phenotype (%)” value [6] was 17%. The “Total Cell Count” value [6] was 327, the “Population Apoptotic (%)” value [7] was 34% and the “Population Fragmented Nuclei (%)” value [7] was 7%. The “Population Healthy Nuclei (%)” value [7] was 72%, the “Population Hoechst High Intensity Objects (%)” value [7] was 9% and the “Population Membrane Permeable-Phenotype (%)” value [7] was 0%. For the same compound, the “Population Mitochondria Different-Phenotype (%)” value [7] was 67%, the “Population Mitotic Cells (%)” value [7] was 65% and the “Population Normal (%)” value [7] was 90%. The “Population Pyknosed Nuclei (%)” value [7] was 19%, the “Population Tubulin-Different-Phenotype (%)” value [7] was 67% and the “Total Cell Count” value [7] was 419. For the same compound, the “Population Apoptotic (%)” value [8] was 76%, the “Population Fragmented Nuclei (%)” value [8] was 8% and the “Population Healthy Nuclei (%)” value [8] was 67%. For the same compound, the “Population Hoechst High Intensity Objects (%)” value [8] was 22%, the “Population Mitochondria Different-Phenotype (%)” value [8] was 85% and the “Population Mitotic Cells (%)” value [8] was 23%. The “Population Normal (%)” value [8] was 77%, the “Population Pyknosed Nuclei (%)” value [8] was 23% and the “Population Tubulin-Different-Phenotype (%)” value [8] was 71%. The “Total Cell Count” value [8] was 328, the “Population Apoptotic (%)” value [9] was 25% and the “Population Fragmented Nuclei (%)” value [9] was 14%. For the same compound, the “Population Healthy Nuclei (%)” value [9] was 78%, the “Population Hoechst High Intensity Objects (%)” value [9] was 3% and the “Population Membrane Permeable-Phenotype (%)” value [9] was 0%. The “Population Mitochondria Different-Phenotype (%)” value [9] was 17%, the “Population Mitotic Cells (%)” value [9] was 74% and the “Population Normal (%)” value [9] was 96%. For the same compound, the “Population Pyknosed Nuclei (%)” value [9] was 6%, the “Population Tubulin-Different-Phenotype (%)” value [9] was 15% and the “Total Cell Count” value [9] was 985. For the same compound, the “Population Apoptotic (%)” value [10] was 31%, the “Population Fragmented Nuclei (%)” value [10] was 11% and the “Population Healthy Nuclei (%)” value [10] was 79%. For the same compound, the “Population Hoechst High Intensity Objects (%)” value [10] was 7%, the “Population Mitochondria Different-Phenotype (%)” value [10] was 20% and the “Population Mitotic Cells (%)” value [10] was 68%. For the same compound, the “Population Normal (%)” value [10] was 92%, the “Population Pyknosed Nuclei (%)” value [10] was 9% and the “Population Tubulin-Different-Phenotype (%)” value [10] was 17%. The “Total Cell Count” value [10] was 454, the “Population Apoptotic (%)” value [11] was 56% and the “Population Fragmented Nuclei (%)” value [11] was 12%. For the same compound, the “Population Healthy Nuclei (%)” value [11] was 77%, the “Population Hoechst High Intensity Objects (%)” value [11] was 10% and the “Population Membrane Permeable-Phenotype (%)” value [11] was 1%. For the same compound, the “Population Mitochondria Different-Phenotype (%)” value [11] was 67%, the “Population Mitotic Cells (%)” value [11] was 43% and the “Population Normal (%)” value [11] was 89%. For the same compound, the “Population Pyknosed Nuclei (%)” value [11] was 10%, the “Population Tubulin-Different-Phenotype (%)” value [11] was 58% and the “Total Cell Count” value [11] was 548. The “Population Apoptotic (%)” value [12] was 66%, the “Population Healthy Nuclei (%)” value [12] was 67% and the “Population Hoechst High Intensity Objects (%)” value [12] was 19%. The “Population Membrane Permeable-Phenotype (%)” value [12] was 0%, the “Population Mitochondria Different-Phenotype (%)” value [12] was 76% and the “Population Mitotic Cells (%)” value [12] was 33%. The “Population Normal (%)” value [12] was 80%, the “Population Pyknosed Nuclei (%)” value [12] was 19% and the “Population Tubulin-Different-Phenotype (%)” value [12] was 56%. The “Total Cell Count” value [12] was 371.
